Measured values from ChEMBL document CHEMBL4725404, “Design, synthesis and biological evaluation of 4-aryl-5-aminoalkyl-thiazole-2-amines derivatives as ROCK II inhibitors” (Bioorg Med Chem, 2020).

Key:
[1] = biological target: T1, Rho-associated protein kinase 2 (Homo sapiens, UniProt O75116); assay: Inhibition of ROCK2 (unknown origin) using C-terminus recombinant MBS (654-880 residues) as substrate at 10 uM incubated for 30 mins in presence of ATP by ELISA relative to control
Method in brief: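 ROCK II activity ELISA kit; compounds screened at 10 µM for percent inhibition. Kinase reaction incubated at 30 °C for 30 min, then washed. Horseradish peroxidase-conjugated anti-AF20 antibody added for 30 min at room temperature. TMB substrate developed and absorbance read at 450 nm. Inhibition rate derived from OD450.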
Target sequence in this assay (O75116 whole entry, looked up, the tested form may be a part): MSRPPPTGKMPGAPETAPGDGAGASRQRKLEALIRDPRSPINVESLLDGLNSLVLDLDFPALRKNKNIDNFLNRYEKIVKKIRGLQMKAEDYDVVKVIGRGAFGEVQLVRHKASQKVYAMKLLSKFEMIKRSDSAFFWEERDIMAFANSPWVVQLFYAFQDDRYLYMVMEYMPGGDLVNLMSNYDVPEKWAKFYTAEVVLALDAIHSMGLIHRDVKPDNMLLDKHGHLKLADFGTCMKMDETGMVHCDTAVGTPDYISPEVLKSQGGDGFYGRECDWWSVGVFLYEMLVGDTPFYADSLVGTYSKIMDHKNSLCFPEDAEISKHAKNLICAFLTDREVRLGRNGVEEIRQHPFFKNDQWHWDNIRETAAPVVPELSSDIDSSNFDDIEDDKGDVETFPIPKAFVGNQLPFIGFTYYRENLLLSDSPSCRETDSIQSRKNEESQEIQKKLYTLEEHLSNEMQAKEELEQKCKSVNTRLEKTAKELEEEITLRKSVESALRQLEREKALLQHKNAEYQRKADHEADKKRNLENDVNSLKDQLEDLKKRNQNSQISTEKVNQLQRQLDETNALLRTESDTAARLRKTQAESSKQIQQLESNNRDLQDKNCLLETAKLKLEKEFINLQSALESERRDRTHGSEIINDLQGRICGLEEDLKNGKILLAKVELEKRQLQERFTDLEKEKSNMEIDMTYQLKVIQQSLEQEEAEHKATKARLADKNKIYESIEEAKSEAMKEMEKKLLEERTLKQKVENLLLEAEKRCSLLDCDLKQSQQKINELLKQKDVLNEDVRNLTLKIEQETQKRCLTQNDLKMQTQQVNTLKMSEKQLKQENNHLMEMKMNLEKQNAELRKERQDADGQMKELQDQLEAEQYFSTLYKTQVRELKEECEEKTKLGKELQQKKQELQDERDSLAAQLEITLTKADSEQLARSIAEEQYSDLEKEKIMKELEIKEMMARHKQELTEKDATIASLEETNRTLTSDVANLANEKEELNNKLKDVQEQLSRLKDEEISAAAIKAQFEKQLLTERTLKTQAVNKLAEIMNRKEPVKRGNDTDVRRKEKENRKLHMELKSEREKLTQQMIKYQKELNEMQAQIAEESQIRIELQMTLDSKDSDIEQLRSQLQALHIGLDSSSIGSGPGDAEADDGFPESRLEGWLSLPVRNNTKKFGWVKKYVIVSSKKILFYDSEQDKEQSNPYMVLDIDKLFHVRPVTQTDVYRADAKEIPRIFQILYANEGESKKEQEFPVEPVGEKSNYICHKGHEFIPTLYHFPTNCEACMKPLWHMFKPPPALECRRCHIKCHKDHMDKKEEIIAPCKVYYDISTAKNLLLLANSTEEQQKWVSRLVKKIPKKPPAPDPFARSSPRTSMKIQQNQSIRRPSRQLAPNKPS

[2] = biological target: T1, Rho-associated protein kinase 2; assay: Inhibition of ROCK2 (unknown origin) using C-terminus recombinant MBS (654-880 residues) as substrate incubated for 30 mins in presence of ATP by ELISA
Method in brief: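 Compounds with significant single-point inhibition were run in full concentration–response in the ROCK II ELISA kit. Kinase step at 30 °C for 30 min, then wash. Anti-AF20 HRP antibody applied for 30 min at room temperature, followed by TMB colour development read at OD 450 nm. IC50 calculated by nonlinear regression of inhibition rates.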
Target sequence in this assay (O75116 whole entry, the tested form may be a part): as the sequence (O75116 whole entry, looked up, the tested form may be a part) above

| Compound | inhibition [1] | IC50 [2] |
| --- | --- | --- |
| CN(C)CCc1sc(NC(=O)C2COc3ccccc3O2)nc1-c1ccncc1 (stereo not drawn) | 78.5% | 0.09 µM |
| CN1CCN(Cc2sc(NC(=O)c3cccnc3)nc2-c2cccnc2)CC1 | 32.1% |  |
| O=C(Nc1nc(-c2ccncc2)c(CN2CCCC2)s1)c1ccncc1 | 47.6% |  |
| CN1CCN(c2sc(NC(=O)c3ccncc3)nc2-c2ccncc2)CC1 | 34.3% |  |
| CN(C)Cc1sc(NC(=O)c2cccnc2)nc1-c1cccnc1 | 33.9% |  |
| CC(C)N(C)c1sc(NC(=O)c2ccncc2)nc1-c1ccncc1 | 32.1% |  |
| CN(C)CCc1sc(NC(=O)c2ccncc2)nc1-c1ccncc1 | 48.8% |  |
| O=C(Nc1nc(-c2ccncc2)c(CN2CCOCC2)s1)c1ccncc1 | 58.1% |  |
| CC(C)N(C)Cc1sc(NC(=O)c2cccnc2)nc1-c1cccnc1 | 38.1% |  |
| CN(C)Cc1sc(NC(=O)C2COc3ccccc3O2)nc1-c1cccnc1 (stereo not drawn) | 58.1% | 4.96 µM |
| O=C(Nc1nc(-c2ccncc2)c(N2CCOCC2)s1)C1COc2ccccc2O1 (stereo not drawn) | 76.3% | 0.13 µM |
| O=C(Nc1nc(-c2ccncc2)cs1)C1COc2ccccc2O1 (stereo not drawn) | 91.3% |  |
| CN(C)C(=O)Cc1sc(NC(=O)C2COc3ccccc3O2)nc1-c1ccncc1 (stereo not drawn) | 56.9% | 8.83 µM |
| O=C(Nc1nc(-c2cccnc2)c(CN2CCCCC2)s1)c1cccnc1 | 28.5% |  |
| O=C(Nc1nc(-c2cccnc2)c(CN2CCOCC2)s1)c1cccnc1 | 41.1% |  |
| CN(C)C(=O)Cc1sc(NC(=O)c2ccncc2)nc1-c1ccncc1 | 38.1% |  |
| O=C(Nc1nc(-c2cccnc2)c(CN2CCOCC2)s1)c1ccncc1 | 51.1% |  |
| CN(C)Cc1sc(NC(=O)c2ccncc2)nc1-c1cccnc1 | 35.3% |  |
| O=C(Nc1nc(-c2ccncc2)c(CN2CCOCC2)s1)C1COc2ccccc2O1 (stereo not drawn) | 87.4% |  |
| O=C(Nc1nc(-c2cccnc2)c(CN2CCOCC2)s1)C1COc2ccccc2O1 (stereo not drawn) | 63.8% | 1.73 µM |
| O=C(Nc1nc(-c2ccncc2)c(CN2CCCCC2)s1)c1ccncc1 | 48.2% |  |
| O=C(Nc1nc(-c2cccnc2)c(CN2CCCC2)s1)C1COc2ccccc2O1 (stereo not drawn) | 61.3% |  |
| O=C(Nc1nc(-c2ccncc2)c(CN2CCOCC2)s1)c1cccnc1 | 52.2% |  |
